The target in experiment [1] is Thrombin and coagulation factor VII (Homo sapiens) (UniProt P00734+P08709). Description: Selectivity for coagulation factor VIIa over thrombin IIa. The experiment is classed as protein assay.
Another experiment has as its target T1, Coagulation factor VII (Homo sapiens, UniProt P08709).
T1 sequence (P08709 whole entry): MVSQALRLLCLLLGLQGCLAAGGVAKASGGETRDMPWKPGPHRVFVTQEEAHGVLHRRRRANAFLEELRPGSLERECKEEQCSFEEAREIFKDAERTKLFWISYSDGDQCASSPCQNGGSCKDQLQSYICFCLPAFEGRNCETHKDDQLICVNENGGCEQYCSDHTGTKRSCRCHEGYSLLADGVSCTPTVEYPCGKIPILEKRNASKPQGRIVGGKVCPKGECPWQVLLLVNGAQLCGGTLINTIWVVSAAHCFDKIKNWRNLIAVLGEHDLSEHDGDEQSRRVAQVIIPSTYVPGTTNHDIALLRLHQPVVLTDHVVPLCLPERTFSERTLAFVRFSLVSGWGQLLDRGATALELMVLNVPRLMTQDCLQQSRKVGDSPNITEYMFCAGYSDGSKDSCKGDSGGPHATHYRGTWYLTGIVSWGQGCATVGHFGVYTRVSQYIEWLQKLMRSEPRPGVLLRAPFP
Description: Inhibitory activity against tissue coagulation factor VII. An outline of the steps:
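Complex of recombinant soluble tissue factor (100 nM) and recombinant human Factor VIIa (2 nM). Substrate N-methylsulfonyl-D-Phe-Gly-Arg-p-nitroaniline at 0.4 mM in 5 mM CaCl2, 50 mM Tris-HCl pH 8.0, 100 mM NaCl, 0.1% BSA. Background A405 read first; after 60 min at room temperature, hydrolysis rate read at 405 nm. Duplicates at seven concentrations; IC50 is the duplicate average.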

A further experiment has as its target Prothrombin (Homo sapiens, UniProt P00734). Description: Inhibitory activity against thrombin (IIa). An outline of the steps: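 Human thrombin (0.28 nM) with H-D-Phe-Pip-Arg-p-nitroaniline (0.06 mM) in 50 mM Tris-HCl pH 8.0, 100 mM NaCl, 0.1% BSA. Immediate background read at 405 nm, then 60 min at room temperature before measuring p-nitroaniline release rate at 405 nm. Seven concentrations in duplicate; % inhibition versus control; IC50 by four-parameter logistic regression.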

For another experiment, the target named is Coagulation factor X (Homo sapiens, UniProt P00742). Description: Inhibitory activity against coagulation factor X. The procedure, abridged:
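Human Factor Xa (0.3 nM) with chromogenic substrate S-2765 (0.15 mM) in 50 mM Tris-HCl pH 8.0, 100 mM NaCl, 0.1% BSA. A405 background read taken at once, then 60 min at room temperature, then p-nitroaniline release rate at 405 nm. Duplicates at seven concentrations; % inhibition versus control; IC50 from four-parameter logistic fit, averaged over the duplicates.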

The record followed here is ChEMBL document CHEMBL1145084, “Polymer-assisted solution-phase library synthesis and crystal structure of alpha-ketothiazoles as tissue factor VIIa inhibitors” (J Med Chem, 2003).

Chain of Coagulation factor X (P00742 41-179 limits assumed): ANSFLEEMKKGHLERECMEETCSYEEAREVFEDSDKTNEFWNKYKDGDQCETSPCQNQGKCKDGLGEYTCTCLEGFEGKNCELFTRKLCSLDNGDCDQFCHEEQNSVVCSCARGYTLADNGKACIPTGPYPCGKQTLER
Chain of Coagulation factor X (P00742 235-488 limits assumed): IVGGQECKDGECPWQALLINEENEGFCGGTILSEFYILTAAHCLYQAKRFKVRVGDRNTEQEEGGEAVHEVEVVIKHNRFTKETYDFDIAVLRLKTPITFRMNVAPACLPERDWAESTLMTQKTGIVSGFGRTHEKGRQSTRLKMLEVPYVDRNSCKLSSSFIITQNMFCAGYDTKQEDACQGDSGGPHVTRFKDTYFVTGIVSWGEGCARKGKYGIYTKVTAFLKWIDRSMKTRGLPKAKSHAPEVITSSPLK

In turn, `N=C(N)NCCC[C@H](NC(=O)[C@H](Cc1ccc(I)cc1)NC(=O)[C@@H](Cc1ccccc1)NS(=O)(=O)Cc1ccccc1)C(=O)c1nccs1` gave a Selectivity in experiment [1] of 4. Further, the IC50 (in general, the midpoint of a concentration-inhibition curve) against Coagulation factor VII was found to be 1.56 µM; against Prothrombin, 6.3 µM; at Coagulation factor X, 0.5 µM.

In turn, `N#CC[C@H](NC(=O)[C@@H](Cc1ccccc1)NS(=O)(=O)Cc1ccccc1)C(=O)N[C@@H](CCCNC(=N)N)C(=O)c1nccs1` had a Selectivity in experiment [1] of 69.

On to `N=C(N)NCCC[C@H](NC(=O)[C@H](CO)NC(=O)[C@@H](Cc1ccccc1)NS(=O)(=O)Cc1ccccc1)C(=O)c1nccs1`, for which the Selectivity in experiment [1] stood at 0.4. For the same compound, the IC50 at Coagulation factor VII worked out at 0.11 µM; at Prothrombin, 0.04 µM; at Coagulation factor X, 0.24 µM.

The compound `N=C(N)NCCC[C@H](NC(=O)[C@H](CC(N)=O)NC(=O)[C@@H](Cc1ccccc1)NS(=O)(=O)Cc1ccccc1)C(=O)c1nccs1` registered a Selectivity in experiment [1] of 58.

In experiment [1], `N=C(N)NCCC[C@H](NC(=O)[C@H](CC(=O)OC1CCCCC1)NC(=O)[C@@H](Cc1ccccc1)NS(=O)(=O)Cc1ccccc1)C(=O)c1nccs1` yielded a Selectivity of 2. Moreover, the IC50 at Coagulation factor VII is 3.18 µM; against Prothrombin, 4.99 µM; on Coagulation factor X, 1.25 µM.

`Cc1cccc(C)c1C[C@H](NC(=O)[C@@H](Cc1ccccc1)NS(=O)(=O)Cc1ccccc1)C(=O)N[C@@H](CCCN=C(N)N)C(=O)c1nccs1` showed a Selectivity in experiment [1] of 40. Moreover, the values for the IC50 against Coagulation factor VII, at Prothrombin and at Coagulation factor X were 0.7 µM, 28.1 µM and 2.77 µM, respectively.

The compound `N=C(N)NCCC[C@H](NC(=O)[C@H](Cc1cn(Cc2ccccc2)cn1)NC(=O)[C@@H](Cc1ccccc1)NS(=O)(=O)Cc1ccccc1)C(=O)c1nccs1` yielded a Selectivity in experiment [1] of 1. The IC50 came to 9.97 µM on Coagulation factor VII, 9.92 µM against Prothrombin and 2.4 µM at Coagulation factor X.

As to `CC(C)(C)C[C@H](NC(=O)[C@@H](Cc1ccccc1)NS(=O)(=O)Cc1ccccc1)C(=O)N[C@@H](CCCNC(=N)N)C(=O)c1nccs1`, the values for the IC50 on Coagulation factor VII, against Prothrombin and on Coagulation factor X were 0.7 µM, 0.44 µM and 1.03 µM, respectively.

`N=C(N)NCCC[C@H](NC(=O)[C@H](Cc1ccc(Br)cc1)NC(=O)[C@@H](Cc1ccccc1)NS(=O)(=O)Cc1ccccc1)C(=O)c1nccs1`: the Selectivity in experiment [1] turned out to be 4. Further, the IC50 stood at 0.76 µM against Coagulation factor VII, 3.19 µM on Prothrombin and 0.38 µM on Coagulation factor X.

In experiment [1], `CN(C)CCCC[C@H](NC(=O)[C@@H](Cc1ccccc1)NS(=O)(=O)Cc1ccccc1)C(=O)N[C@@H](CCCN=C(N)N)C(=O)c1nccs1` showed a Selectivity of 5.

`N=C(N)NCCC[C@H](NC(=O)[C@H](Cc1ccccc1F)NC(=O)[C@@H](Cc1ccccc1)NS(=O)(=O)Cc1ccccc1)C(=O)c1nccs1` gave a Selectivity in experiment [1] of over 333.

`N=C(N)NCCC[C@H](NC(=O)[C@H](CCc1ccccc1)NC(=O)[C@@H](Cc1ccccc1)NS(=O)(=O)Cc1ccccc1)C(=O)c1nccs1` had a Selectivity in experiment [1] of 12. For the same compound, the IC50 against Coagulation factor VII was 0.9 µM; against Prothrombin, 10.4 µM; against Coagulation factor X, 0.54 µM.

`N=C(N)NCCC[C@H](NC(=O)[C@H](Cc1ccc(-c2ccccc2)cc1)NC(=O)[C@@H](Cc1ccccc1)NS(=O)(=O)Cc1ccccc1)C(=O)c1nccs1` had a Selectivity in experiment [1] of 1. Further, the IC50 is 17.8 µM against Coagulation factor VII, 11.2 µM against Prothrombin and 3.14 µM at Coagulation factor X.

For `CC(=O)Nc1ccc(C[C@H](NC(=O)[C@@H](Cc2ccccc2)NS(=O)(=O)Cc2ccccc2)C(=O)N[C@@H](CCCNC(=N)N)C(=O)c2nccs2)cc1`, the IC50 against Coagulation factor VII came out at 0.57 µM; against Prothrombin, 4.59 µM; at Coagulation factor X, 0.3 µM.

`N=C(N)NCCC[C@H](NC(=O)[C@H](CC1CCCCC1)NC(=O)[C@@H](Cc1ccccc1)NS(=O)(=O)Cc1ccccc1)C(=O)c1nccs1` yielded a Selectivity in experiment [1] of 7. The IC50 was 3.3 µM against Coagulation factor VII, 24.2 µM against Prothrombin and 2.7 µM on Coagulation factor X.

Take `CN(C)CCCC[C@H](NC(=O)[C@@H](Cc1ccccc1)NS(=O)(=O)Cc1ccccc1)C(=O)N[C@@H](CCCNC(=N)N)C(=O)c1nccs1`: the IC50 was 2.82 µM on Coagulation factor VII, 15.4 µM against Prothrombin and 1.7 µM on Coagulation factor X.

Turning to `N#Cc1ccc(C[C@H](NC(=O)[C@@H](Cc2ccccc2)NS(=O)(=O)Cc2ccccc2)C(=O)N[C@@H](CCCNC(=N)N)C(=O)c2nccs2)cc1`, the Selectivity in experiment [1] stood at 147.

Consider `N=C(N)NCCC[C@H](NC(=O)[C@H](Cc1cc(F)c(F)c(F)c1)NC(=O)[C@@H](Cc1ccccc1)NS(=O)(=O)Cc1ccccc1)C(=O)c1nccs1`, for which the IC50 was 0.2 µM at Coagulation factor VII and 0.25 µM at Coagulation factor X.

`N=C(N)NCCC[C@H](NC(=O)[C@H](Cc1cc(F)cc(F)c1)NC(=O)[C@@H](Cc1ccccc1)NS(=O)(=O)Cc1ccccc1)C(=O)c1nccs1` had a Selectivity in experiment [1] of 36. The IC50 against Coagulation factor VII is 0.19 µM; against Prothrombin it was 6.82 µM; at Coagulation factor X it was 0.18 µM.

As for `NC(N)=NCCC[C@H](NC(=O)[C@H](Cc1ccc([N+](=O)[O-])cc1)NC(=O)[C@@H](Cc1ccccc1)NS(=O)(=O)Cc1ccccc1)C(=O)c1nccs1`, the IC50 on Coagulation factor VII is 5.88 µM; on Prothrombin, over 30 µM; on Coagulation factor X it was 2.18 µM.

As for `N=C(N)NCCC[C@H](NC(=O)[C@H](Cc1cccc(F)c1)NC(=O)[C@@H](Cc1ccccc1)NS(=O)(=O)Cc1ccccc1)C(=O)c1nccs1`, in experiment [1], the Selectivity was determined as 75.

In the case of `CC(C)(C)C[C@H](NC(=O)[C@@H](Cc1ccccc1)NS(=O)(=O)Cc1ccccc1)C(=O)N[C@@H](CCCN=C(N)N)C(=O)c1nccs1`, the Selectivity in experiment [1] turned out to be 0.6.

Take `N=C(N)NCCC[C@H](NC(=O)[C@H](COCc1ccccc1)NC(=O)[C@@H](Cc1ccccc1)NS(=O)(=O)Cc1ccccc1)C(=O)c1nccs1`: the Selectivity in experiment [1] was 6. The results for the IC50 against Coagulation factor VII, at Prothrombin and against Coagulation factor X were 1.53 µM, 9.89 µM and 0.31 µM, respectively.

`Cc1ccccc1C[C@H](NC(=O)[C@@H](Cc1ccccc1)NS(=O)(=O)Cc1ccccc1)C(=O)N[C@@H](CCCN=C(N)N)C(=O)c1nccs1` returned a Selectivity in experiment [1] of 90.

In turn, `N=C(N)NCCC[C@H](NC(=O)[C@H](Cc1ccccc1)NC(=O)[C@@H](Cc1ccccc1)NS(=O)(=O)Cc1ccccc1)C(=O)c1nccs1` showed a Selectivity in experiment [1] of 95.

`N=C(N)NCCC[C@H](NC(=O)[C@H](Cc1ccc(Cl)cc1)NC(=O)[C@@H](Cc1ccccc1)NS(=O)(=O)Cc1ccccc1)C(=O)c1nccs1` had a Selectivity in experiment [1] of 5. The IC50 on Coagulation factor VII came to 0.68 µM; against Prothrombin it was 3.42 µM; against Coagulation factor X, 0.61 µM.

In experiment [1], `CC[C@@H](C)[C@H](NC(=O)[C@@H](Cc1ccccc1)NS(=O)(=O)Cc1ccccc1)C(=O)N[C@@H](CCCN=C(N)N)C(=O)c1nccs1` yielded a Selectivity of 64.

In the case of `N=C(N)NCCC[C@H](NC(=O)[C@H](Cc1ccc2ccccc2c1)NC(=O)[C@@H](Cc1ccccc1)NS(=O)(=O)Cc1ccccc1)C(=O)c1nccs1`, the Selectivity in experiment [1] was 1. Further, the IC50 stood at 1.95 µM at Coagulation factor VII, 2.4 µM against Prothrombin and 0.77 µM at Coagulation factor X.

For the compound `N=C(N)NCCC[C@H](NC(=O)[C@H](Cc1cccc(Cl)c1)NC(=O)[C@@H](Cc1ccccc1)NS(=O)(=O)Cc1ccccc1)C(=O)c1nccs1`, the Selectivity in experiment [1] turned out to be 63.

Consider `CC(=O)Nc1ccc(C[C@H](NC(=O)[C@@H](Cc2ccccc2)NS(=O)(=O)Cc2ccccc2)C(=O)N[C@@H](CCCN=C(N)N)C(=O)c2nccs2)cc1`, for which the Selectivity in experiment [1] came out at 8.

`Cc1cccc(C[C@H](NC(=O)[C@@H](Cc2ccccc2)NS(=O)(=O)Cc2ccccc2)C(=O)N[C@@H](CCCN=C(N)N)C(=O)c2nccs2)c1` yielded a Selectivity in experiment [1] of 71.

`N=C(N)NCCC[C@H](NC(=O)[C@H](Cc1cccnc1)NC(=O)[C@@H](Cc1ccccc1)NS(=O)(=O)Cc1ccccc1)C(=O)c1nccs1` registered a Selectivity in experiment [1] of 500.

On to `N=C(N)NCCC[C@H](NC(=O)[C@H](Cc1cccc(C(F)(F)F)c1)NC(=O)[C@@H](Cc1ccccc1)NS(=O)(=O)Cc1ccccc1)C(=O)c1nccs1`, for which, in experiment [1], the Selectivity was 106.

`N=C(N)NCCC[C@H](NC(=O)[C@H](Cc1ccc(F)c(F)c1)NC(=O)[C@@H](Cc1ccccc1)NS(=O)(=O)Cc1ccccc1)C(=O)c1nccs1`: the Selectivity in experiment [1] is 70.

Turning to `N=C(N)NCCC[C@H](NC(=O)[C@H](Cc1ccc([N+](=O)[O-])cc1)NC(=O)[C@@H](Cc1ccccc1)NS(=O)(=O)Cc1ccccc1)C(=O)c1nccs1`, in experiment [1], the Selectivity was over 5.
